Key:
[1] = Selectivity ratio of Ki for human adenosine A1 receptor expressed in CHO cell membrane to Ki for human adenosine A2A receptor expressed in CHO cell membrane; assay type: cell-based
[2] = Selectivity ratio of Ki for human adenosine A2A receptor expressed in CHO cell membrane to Ki for human adenosine A3 receptor expressed in CHO cell membrane; assay type: cell-based
[3] = target: Adenosine receptors; A1 & A3 (Homo sapiens) (UniProt P30542+P0DMS8); test: Selectivity ratio of Ki for human adenosine A1 receptor expressed in CHO cell membrane to Ki for human adenosine A3 receptor expressed in CHO cell membrane; assay type: cell-based
Adenosine receptor A2b = target: T1, Adenosine receptor A2b (Homo sapiens, UniProt P29275); test: Antagonist activity at human adenosine A2B receptor expressed in CHO cells assessed as NECA-induced adenylate cyclase activity; assay type: functional, cell-based
T1 sequence (P29275 whole entry): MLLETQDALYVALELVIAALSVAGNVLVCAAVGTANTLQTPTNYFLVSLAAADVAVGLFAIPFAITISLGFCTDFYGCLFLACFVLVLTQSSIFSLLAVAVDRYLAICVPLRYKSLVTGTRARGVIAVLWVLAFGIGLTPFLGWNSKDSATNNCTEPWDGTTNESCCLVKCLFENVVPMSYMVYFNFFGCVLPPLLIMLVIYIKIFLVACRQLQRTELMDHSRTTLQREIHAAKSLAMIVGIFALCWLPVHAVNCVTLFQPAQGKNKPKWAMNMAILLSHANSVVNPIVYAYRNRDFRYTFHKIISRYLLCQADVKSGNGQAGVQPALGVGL
In short: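 Membranes from stably transfected CHO cells made with a single high-speed spin of the homogenate. Incubated 20 min with about 150 000 cpm [α-³²P]ATP in mixture lacking EDTA and NaCl. IC50 taken from concentration-dependent inhibition of NECA-stimulated adenylyl cyclase using Hill equation.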

Adenosine receptor A3 = target: T2, Adenosine receptor A3 (Homo sapiens, UniProt P0DMS8); test: Displacement of [3H]NECA from human adenosine A3 receptor expressed in CHO cell membrane; assay type: cell membranes
T2 sequence (P0DMS8 whole entry): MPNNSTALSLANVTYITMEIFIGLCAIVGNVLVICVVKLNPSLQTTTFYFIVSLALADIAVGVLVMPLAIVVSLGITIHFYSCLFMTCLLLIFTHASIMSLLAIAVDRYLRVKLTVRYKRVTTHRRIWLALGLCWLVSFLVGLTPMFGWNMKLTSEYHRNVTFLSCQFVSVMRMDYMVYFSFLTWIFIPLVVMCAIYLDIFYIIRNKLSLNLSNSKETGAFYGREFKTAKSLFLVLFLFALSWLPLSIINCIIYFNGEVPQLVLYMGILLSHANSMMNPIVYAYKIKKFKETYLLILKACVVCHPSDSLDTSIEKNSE
In short: (§1)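 CHO cells stably transfected with the human receptor subtype. Membranes were prepared by a 1000g spin to clear fragments and nuclei, then pelleted from the supernatant at 100 000g. Pellet was resuspended in the respective binding buffer, frozen in liquid nitrogen and stored until radioligand competition binding.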

Adenosine receptor A2a = Adenosine receptor A2a (Homo sapiens, UniProt P29274); test: Displacement of [3H]NECA from human adenosine A2A receptor expressed in CHO cell membrane; assay type: cell membranes; in short: as §1
Adenosine receptor A1 = target: T3, Adenosine receptor A1 (Homo sapiens, UniProt P30542); test: Displacement of [3H]CCPA from human adenosine A1 receptor expressed in CHO cell membrane; assay type: cell membranes; in short: as §1
T3 sequence (P30542 whole entry): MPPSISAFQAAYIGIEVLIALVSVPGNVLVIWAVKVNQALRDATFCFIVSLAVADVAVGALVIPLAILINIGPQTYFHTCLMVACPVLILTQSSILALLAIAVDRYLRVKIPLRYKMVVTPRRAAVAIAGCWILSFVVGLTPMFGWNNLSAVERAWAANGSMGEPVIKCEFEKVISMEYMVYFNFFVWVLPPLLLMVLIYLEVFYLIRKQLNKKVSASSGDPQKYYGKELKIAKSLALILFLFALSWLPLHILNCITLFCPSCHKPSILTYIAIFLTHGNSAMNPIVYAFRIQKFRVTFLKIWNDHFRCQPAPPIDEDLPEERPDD

Sequence of Adenosine receptor A2a (P29274 whole entry): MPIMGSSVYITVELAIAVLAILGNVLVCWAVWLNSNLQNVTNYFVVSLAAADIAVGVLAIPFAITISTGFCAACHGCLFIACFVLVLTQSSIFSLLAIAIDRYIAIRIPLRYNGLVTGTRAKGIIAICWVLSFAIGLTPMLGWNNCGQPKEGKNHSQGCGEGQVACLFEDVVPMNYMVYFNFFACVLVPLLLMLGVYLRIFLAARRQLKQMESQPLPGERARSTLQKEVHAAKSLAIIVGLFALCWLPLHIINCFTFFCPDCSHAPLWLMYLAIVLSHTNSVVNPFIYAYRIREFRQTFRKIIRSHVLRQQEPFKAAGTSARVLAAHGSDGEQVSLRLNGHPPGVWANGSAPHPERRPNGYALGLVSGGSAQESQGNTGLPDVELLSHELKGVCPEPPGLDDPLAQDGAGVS

| Compound | Ratio Ki [3] | Ki (Adenosine receptor A2b) [µM] | Ki (Adenosine receptor A3) [µM] | Ki (Adenosine receptor A2a) [µM] | Ki (Adenosine receptor A1) [µM] | Ratio Ki [1] | Ratio Ki [2] |
| --- | --- | --- | --- | --- | --- | --- | --- |
| Cn1cc2c(nc(Cl)n3nc(-c4ccco4)nc23)n1 | 17.9 | > 10 | 0.367 | 29.9 | 6.56 | 0.22 | 81.5 |
| CC(C)Nc1nc2nn(C)cc2c2nc(-c3ccco3)nn12 | 9.76 | 9.72 | 0.0341 | 0.389 | 0.333 | 0.86 | 11.4 |
| Cn1cc2c(nc(N(Cc3ccccc3)Cc3ccccc3)n3nc(-c4ccco4)nc23)n1 | 1.76 | > 10 | 0.404 | 1.15 | 0.711 | 0.62 | 2.85 |
| CCCCCCC(C)Nc1nc2nn(C)cc2c2nc(-c3ccco3)nn12 (stereo not drawn) | 11.1 | > 10 | 0.0238 | 0.701 | 0.265 | 0.38 | 29.4 |
| Cn1cc2c(nc(NCCCCO)n3nc(-c4ccco4)nc23)n1 | 4.13 | > 10 | 0.252 | 0.251 | 1.04 | 4.14 | 1 |
| Cn1cc2c(nc(N3CCOCC3)n3nc(-c4ccco4)nc23)n1 | 4.71 | > 10 | 0.514 | 1.67 | 2.42 | 1.45 | 3.25 |
| CC(CCc1ccccc1)Nc1nc2nn(C)cc2c2nc(-c3ccco3)nn12 (stereo not drawn) | 3.52 | 5.26 | 0.0378 | 0.147 | 0.133 | 0.9 | 3.89 |
| Cn1cc2c(nc(NC(CO)CO)n3nc(-c4ccco4)nc23)n1 | 1.19 | > 10 | 0.536 | 0.597 | 0.639 | 1.07 | 1.11 |
| Cn1cc2c(nc(NC3CCCCCCC3)n3nc(-c4ccco4)nc23)n1 | 31.2 | > 10 | 0.0155 | 0.279 | 0.484 | 1.73 | 18 |
| Cn1cc2c(nc(N3CCCCC3)n3nc(-c4ccco4)nc23)n1 | 56.4 | > 10 | 0.0381 | 0.352 | 2.15 | 6.11 | 9.24 |
| CN(c1nc2nn(C)cc2c2nc(-c3ccco3)nn12)C1CCCCC1 | 31.2 | > 10 | 0.0327 | 2.73 | 1.02 | 0.37 | 83.5 |
| CONc1nc2nn(C)cc2c2nc(-c3ccco3)nn12 | 6.81 | 8.5 | 0.404 | 0.185 | 2.75 | 14.9 | 0.46 |
| COCCNc1nc2nn(C)cc2c2nc(-c3ccco3)nn12 | 9.76 | > 10 | 0.246 | 0.407 | 2.4 | 5.9 | 1.65 |
| CN(Cc1ccccc1)c1nc2nn(C)cc2c2nc(-c3ccco3)nn12 | 31.4 | > 10 | 0.018 | 1.08 | 0.566 | 0.52 | 60 |
| Cn1cc2c(nc(NC(C)(C)CC(C)(C)C)n3nc(-c4ccco4)nc23)n1 | 7.55 | > 10 | 0.13 | 3.23 | 0.982 | 0.3 | 24.8 |
| COc1ccc(CNc2nc3nn(C)cc3c3nc(-c4ccco4)nn23)cc1 | 63.9 | 9.84 | 0.00692 | 0.177 | 0.442 | 2.5 | 25.6 |
| Cn1cc2c(nc(NC3C4CC5CC(C4)CC3C5)n3nc(-c4ccco4)nc23)n1 (stereo not drawn) | 39.9 | > 10 | 0.0188 | 0.848 | 0.75 | 0.88 | 45.1 |
| Cn1cc2c(nc(N3CCCC3)n3nc(-c4ccco4)nc23)n1 | 9.24 | > 10 | 0.0355 | 0.132 | 0.328 | 2.48 | 3.72 |
| COc1ccc(CNc2nc3nn(C)cc3c3nc(-c4ccco4)nn23)cc1OC | 129 | > 3 | 0.0211 | 0.0641 | 2.72 | 42.3 | 3.04 |
| Cn1cc2c(nc(NCCOc3ccccc3)n3nc(-c4ccco4)nc23)n1 | 16.7 | 7.5 | 0.0386 | 0.121 | 0.646 | 5.34 | 3.13 |
| Cn1cc2c(n1)[nH]c(=O)n1nc(-c3ccco3)nc21 | > 5.68 | > 10 | 5.28 | > 30 | > 30 |  | > 5.68 |
| Cn1cc2c(nc(NC34CC5CC(CC(C5)C3)C4)n3nc(-c4ccco4)nc23)n1 | 87.6 | > 10 | 0.0378 | > 30 | 3.31 |  | > 794 |
| COc1nc2nn(C)cc2c2nc(-c3ccco3)nn12 | > 36.5 | > 10 | 0.822 | > 30 | > 30 |  | > 36.5 |

More lines, in order of falling Ki (Adenosine receptor A2b), values ahead:

| Ratio Ki [3] | Ki (Adenosine receptor A2b) [µM] | Ki (Adenosine receptor A3) [µM] | Ki (Adenosine receptor A2a) [µM] | Ki (Adenosine receptor A1) [µM] | Compound | Ratio Ki [1] | Ratio Ki [2] |
| --- | --- | --- | --- | --- | --- | --- | --- |
| 27.8 | 4.81 | 0.00593 | 0.272 | 0.165 | CC[C@@H](C)Nc1nc2nn(C)cc2c2nc(-c3ccco3)nn12 | 0.61 | 45.9 |
| 503 | 3.94 | 0.00107 | 0.117 | 0.538 | Cc1ccc(CNc2nc3nn(C)cc3c3nc(-c4ccco4)nn23)cc1 | 4.6 | 109 |
| 25 | 3.86 | 0.00523 | 0.248 | 0.131 | CCC(C)Nc1nc2nn(C)cc2c2nc(-c3ccco3)nn12 (racemic) | 0.53 | 47.4 |
| 212 | 3.33 | 0.00249 | 0.091 | 0.527 | Cn1cc2c(nc(NCc3ccccc3)n3nc(-c4ccco4)nc23)n1 | 5.79 | 36.5 |
| 167 | 3.18 | 0.00493 | 0.0875 | 0.823 | Cn1cc2c(nc(NCc3ccc(F)cc3)n3nc(-c4ccco4)nc23)n1 | 9.41 | 17.8 |
| 40.4 | 2.87 | 0.0309 | 0.077 | 1.25 | Cn1cc2c(nc(NCCc3c[nH]c4ccccc34)n3nc(-c4ccco4)nc23)n1 | 16.2 | 2.49 |
| 13.9 | 2.79 | 0.0528 | 0.0461 | 0.733 | Cn1cc2c(nc(NCCc3ccccc3)n3nc(-c4ccco4)nc23)n1 | 15.9 | 0.87 |
| 162 | 2.62 | 0.00199 | 0.0754 | 0.322 | Cn1cc2c(nc(NCc3ccc(Cl)cc3)n3nc(-c4ccco4)nc23)n1 | 4.27 | 37.9 |
| 11.7 | 2.6 | 0.011 | 0.244 | 0.129 | CC[C@H](C)Nc1nc2nn(C)cc2c2nc(-c3ccco3)nn12 | 0.53 | 22.2 |
| 30.4 | 2.11 | 0.0634 | 0.368 | 1.93 | CNc1nc2nn(C)cc2c2nc(-c3ccco3)nn12 | 5.24 | 5.8 |

— ChEMBL document CHEMBL2177027, “Exploring the directionality of 5-substitutions in a new series of 5-alkylaminopyrazolo[4,3-e]1,2,4-triazolo[1,5-c]pyrimidine as a strategy to design novel human a(3) adenosine receptor antagonists” (J Med Chem, 2012)
